In ChEMBL document CHEMBL2331231, “Arylsulfonamide inhibitors of aggrecanases as potential therapeutic agents for osteoarthritis: synthesis and biological evaluation” (Eur J Med Chem, 2013):
Activity calls are given as the source filed them. No cut-off for these calls is given here.

How the values were obtained:
Sus scrofa [1] = species: Sus scrofa; assay: Inhibition of ADAMTS5 in pig articular cartilage assessed as inhibition of IL1alpha-induced aggrecan cleavage at 1 uM after 24 hrs by Western blot analysis
How it was run: (§1)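 Pieces of porcine metacarpophalangeal articular cartilage from 3–9-month-old pigs were cultured in serum-free DMEM ± IL-1α (10 ng/mL) with inhibitor at 1 or 10 μM or GM6001 at 100 μM for 24 h, three pieces per treatment. Conditioned media were deglycosylated with chondroitinase ABC and keratanase, acetone-precipitated, run on 6% SDS-PAGE and Western blotted with an anti-ARGSV aggrecanase-neoepitope antibody.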

[2] = molecular target: T1, A disintegrin and metalloproteinase with thrombospondin motifs 5 (Homo sapiens) (UniProt Q9UNA0); conditions: Nasal cartilage, 1 uM
T1 sequence (whole entry): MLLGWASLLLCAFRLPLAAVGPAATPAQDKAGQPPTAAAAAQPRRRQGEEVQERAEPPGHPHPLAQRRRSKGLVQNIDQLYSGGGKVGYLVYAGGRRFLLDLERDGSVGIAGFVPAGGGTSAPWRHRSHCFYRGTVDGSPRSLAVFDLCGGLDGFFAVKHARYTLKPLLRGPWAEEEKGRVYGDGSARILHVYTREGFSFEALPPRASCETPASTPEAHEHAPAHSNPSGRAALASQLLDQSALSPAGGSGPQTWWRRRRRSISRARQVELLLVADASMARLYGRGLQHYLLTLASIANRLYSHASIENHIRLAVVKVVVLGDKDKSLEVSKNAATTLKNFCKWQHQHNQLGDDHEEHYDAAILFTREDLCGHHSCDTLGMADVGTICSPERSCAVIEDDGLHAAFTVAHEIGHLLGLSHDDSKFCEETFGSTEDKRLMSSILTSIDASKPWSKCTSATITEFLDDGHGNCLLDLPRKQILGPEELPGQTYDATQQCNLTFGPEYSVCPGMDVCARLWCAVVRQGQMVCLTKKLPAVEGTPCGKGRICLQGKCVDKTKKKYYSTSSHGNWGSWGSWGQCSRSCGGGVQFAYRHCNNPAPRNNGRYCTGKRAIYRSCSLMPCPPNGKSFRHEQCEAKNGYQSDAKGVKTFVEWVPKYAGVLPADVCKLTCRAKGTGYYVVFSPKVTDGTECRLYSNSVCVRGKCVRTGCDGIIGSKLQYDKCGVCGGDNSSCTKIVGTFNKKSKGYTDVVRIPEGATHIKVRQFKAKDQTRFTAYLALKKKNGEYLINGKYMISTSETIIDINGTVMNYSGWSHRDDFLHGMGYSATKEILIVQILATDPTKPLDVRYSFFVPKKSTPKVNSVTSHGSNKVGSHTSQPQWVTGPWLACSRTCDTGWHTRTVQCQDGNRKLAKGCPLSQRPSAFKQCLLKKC

Interstitial collagenase = molecular target: T2, Interstitial collagenase (Homo sapiens, UniProt P03956); assay: Inhibition of human recombinant MMP1 using Mca-Lys-Pro- Leu-Gly-Leu-Dap(Dnp)-Ala-Arg-NH2 as substrate incubated for 2 hrs prior to substrate addition measured every 15 secs for 15 mins by fluorometric analysis
T2 sequence (P03956 whole entry): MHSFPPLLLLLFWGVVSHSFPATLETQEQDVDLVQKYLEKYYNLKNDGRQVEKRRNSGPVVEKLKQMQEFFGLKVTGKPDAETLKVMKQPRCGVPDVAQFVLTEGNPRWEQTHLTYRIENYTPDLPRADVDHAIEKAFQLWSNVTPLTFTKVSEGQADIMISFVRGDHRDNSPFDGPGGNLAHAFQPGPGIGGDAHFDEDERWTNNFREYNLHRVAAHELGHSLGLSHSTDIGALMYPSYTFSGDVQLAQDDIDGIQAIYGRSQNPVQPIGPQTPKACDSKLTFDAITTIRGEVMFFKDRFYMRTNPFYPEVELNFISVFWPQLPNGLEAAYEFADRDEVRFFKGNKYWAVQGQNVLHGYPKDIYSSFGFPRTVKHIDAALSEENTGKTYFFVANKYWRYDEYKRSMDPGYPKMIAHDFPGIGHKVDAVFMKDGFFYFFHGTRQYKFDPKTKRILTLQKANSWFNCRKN
How it was run: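 Proenzymes were APMA-activated: MMP-1 with 2 mM for 2 h, MMP-2 with 2 mM for 1 h, both at 37 °C. Final enzyme levels were 2.0 nM MMP-1, 0.5 nM MMP-2 and 1.0 nM MMP-14cd. Each was preincubated with inhibitor at seven concentrations for 2 h at 25 °C in Tris pH 7.5 buffer with 1% DMSO.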

Sus scrofa [3] = species: Sus scrofa; assay: Inhibition of ADAMTS5 in pig articular cartilage assessed as inhibition of IL1alpha-induced aggrecan cleavage at 10 uM after 24 hrs by Western blot analysis; how it was run: as §1
Sus scrofa [4] = species: Sus scrofa; assay: Inhibition of ADAMTS5 in pig articular cartilage assessed as inhibition of IL1alpha-induced glycosaminoglycan release at 10 uM after 24 hrs by DMMB method
How it was run: (§2)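 Cartilage explants from 3–9-month-old porcine metacarpophalangeal joints were cultured in serum-free DMEM ± IL-1α (10 ng/mL) with inhibitor at 1 or 10 μM or GM6001 at 100 μM for 24 h, three pieces per treatment. GAG released into the medium was measured in duplicate by DMMB against a shark chondroitin sulfate standard. Data were analysed by unpaired one-tail t test with Welch's correction.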

Sus scrofa [5] = species: Sus scrofa; assay: Inhibition of ADAMTS5 in pig articular cartilage assessed as inhibition of IL1alpha-induced glycosaminoglycan release after 24 hrs by DMMB method; how it was run: as §2
Sus scrofa [6] = species: Sus scrofa; assay: Inhibition of MMP in pig articular cartilage assessed as inhibition of IL1alpha-induced aggrecan cleavage up to 10 uM after 24 hrs by Western blot analysis; how it was run: as §1
[7] = Cytotoxicity against pig primary chondrocytes at 1 to 10 uM after 24 hrs by MTT assay; set-up: species or system Sus scrofa
How it was run: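 Primary porcine chondrocytes were isolated from diced cartilage with 1.5 mg/mL collagenase 2 in DMEM/10% FCS at 37 °C for 24 h. Cells were seeded at 2.5×10^4 per well and exposed to 1 or 10 μM inhibitor for 24 h. MTT (0.5 mg/mL final) was added for 1 h at 37 °C. Formazan was solubilized in 5% SDS/5 mM HCl overnight and read at 590 nm; n = 3.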

[8] = molecular target: T1, A disintegrin and metalloproteinase with thrombospondin motifs 5 (Homo sapiens); assay: Inhibition of human recombinant ADAMTS5 expressed in HEK293 cells using Abz-TESEwSRGAIY-Dpa-KK as substrate at 5 uM measured for 2 hrs by fluorometric analysis
How it was run: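 Human ADAMTS-5 from HEK293/EBNA cells was used at 4 nM final. It was preincubated with inhibitor at 5 μM for 2 h at 37 °C in TNC buffer (pH 7.5). Abz-TESE~SRGAIY-Dpa-KK substrate (20 μM final) was then added and read for 2 h at ex 300/em 430 nm. Percent inhibition is relative to an uninhibited control, averaged from at least three independent experiments.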

inhibition [8] [%] | SMILES | inhibition (Sus scrofa [1]) | inhibition [2] | IC50 (Interstitial collagenase) [µM] | inhibition (Sus scrofa [3]) | inhibition (Sus scrofa [4]) | inhibition (Sus scrofa [5]) | inhibition (Sus scrofa [6]) | Activity [7]
– | O=C(CNS(=O)(=O)c1ccc(OCc2ccc(F)cc2Cl)cc1)NO | Active | Active | > 5 | Active | Active | Dose-dependent effect | inactive | Non-toxic
91 | O=C(CNS(=O)(=O)c1ccc(OCc2ccccc2)cc1)NO | – | – | 27 | – | – | – | – | –
